Screening data (PubChem BioAssay)
The list is not random: actives were taken first. Their share in the collection is about 3.8%.
Granule exo inh – lytic granule exocytosis inhibition; TALL-104 LAMP-1 surface exposure, flow cytometry; cells stimulated with thapsigargin and PMA; inhibition, % at 10 µM; 0.66% of 360,000 active; AID 651702;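 active = inhibition above about 55%, limit read from the data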
V-ATPase pHluor – yeast V-ATPase proton transport regulation by pHLuorin; S. cerevisiae, pHLuorin cytosolic pH fluorescence; response, % at 10 µM; 0.37% of 350,000 active; AID 504577; in the data active = response mostly above about 7.3%, no sharp cut-off; inactive = mostly below about 5.4%; note: actives read high
rCAG RNA binder – molecules binding r(CAG) RNA repeats. r(CAG) RNA repeat, TO-PRO-1 dye displacement fluorescence. inhibition, % at 3 µM. 1.3% of 370,000 active. AID 651821;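 active = inhibition above the plate cutoff, the mean of all test compounds on that plate plus 3 SD, cut at about 35% in these data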;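 note: higher means more dye released from RNA so lower well fluorescence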
T cell HTS – modulates CD8 T cell binding to vesicles; 2C CD8+ T cell-vesicle binding, flow cytometry; stronger effect = lower value; response (vesicle binding), % at 7 µM; 0.068% of 330,000 active;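 active = response, share of CD8 T cells binding vesicles, and their 90th percentile fluorescence all below set limits, cut at about 80% in these data, passing the limit was not always enough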;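 note: values below 100% mean blocked vesicle binding to the CD8+ T cells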
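material = purified 2C TCR transgenic mouse naive CD8+ T cells | controls = Unloaded micro-vesicles (low), QL9 vesicles with 0.7% DMSO (high) | detection = cytometric PE anti-B7-1 and Alexa647 anti-CD8 signals after 1% paraformaldehyde fixation | incubation = binding step 1.5 h, 37 °C, antibody labelling 20 min, ice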
B2AR ag – human beta-2 adrenergic receptor agonism by FAP. P07550. Am2.2-beta2AR cells, FAP receptor internalization, flow cytometry. response, % (no concentration beside the values). 0.43% of 340,000 active. AID 504454;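 active = response above a set limit, near 3 SD of response in nonfluorescent compounds, cut at about 42% in these data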
Target sequence (P07550 whole entry, looked up): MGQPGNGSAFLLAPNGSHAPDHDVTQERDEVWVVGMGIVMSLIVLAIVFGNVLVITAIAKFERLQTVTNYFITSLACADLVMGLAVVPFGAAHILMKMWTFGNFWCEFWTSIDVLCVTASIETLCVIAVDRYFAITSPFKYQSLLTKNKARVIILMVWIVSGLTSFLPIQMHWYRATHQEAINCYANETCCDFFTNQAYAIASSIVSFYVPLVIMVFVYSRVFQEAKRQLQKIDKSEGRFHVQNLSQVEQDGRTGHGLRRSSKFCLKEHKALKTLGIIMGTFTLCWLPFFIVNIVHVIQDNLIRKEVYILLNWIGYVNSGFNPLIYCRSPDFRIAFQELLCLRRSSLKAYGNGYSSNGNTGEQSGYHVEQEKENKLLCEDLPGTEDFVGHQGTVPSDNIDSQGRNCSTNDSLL
MPTP block – inhibitors of mitochondrial permeability transition pore. isolated mouse mitochondria, Ca2+ swelling absorbance, 30 min. inhibition, % at 10 µM. 1.4% of 360,000 active. AID 602449;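 active = inhibition of 50% or more, scaled per plate between neutral and stimulator controls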
MPTP counter – Rhodamine 123 counter-screen of mitochondrial pore hits; AID 624504; shares compounds with MPTP block; 78% of 5,000 active; isolated mitochondria, membrane potential, Rhodamine 123 fluorescence; inhibition, % at 10 µM; in the data active = inhibition above about 22%
MPTP swell DR – dose response confirmation of mitochondrial permeability transition pore inhibitors; IC50, µM; isolated mitochondria swelling, absorbance; AID 651561; 58% of 780 active; shares compounds with MPTP block; in the data active = IC50 below about 20 µM
MPTP cs DR – active in counter-screen for permeability transition pore inhibitors; 49% of 780 active; IC50, µM; isolated mitochondria counterscreen, fluorescence read-out; shares compounds with MPTP block; in the data active = IC50 below about 80 µM
Numbers stand for hits.

`O=C(C(=O)N1CCN(S(=O)(=O)c2cccc3ccccc23)CC1)c1cccc(C(F)(F)F)c1` gave rCAG RNA binder inactive.
Cc1ccc(-c2nnc(NCc3ccccc3)c3ccccc23)cc1 was read as Granule exo inh inactive, V-ATPase pHluor inactive, rCAG RNA binder inactive, T cell HTS inactive, B2AR ag inactive, MPTP block 65 and MPTP counter 85.
For COc1ccc(CNS(=O)(=O)CC2NCc3cc(OC)ccc32)cc1 (configuration not stated) the results were rCAG RNA binder inactive.
COc1ccccc1OCc1ccc(C(=O)Nc2ccccc2F)cc1 was read as Granule exo inh inactive, V-ATPase pHluor inactive, rCAG RNA binder inactive, T cell HTS inactive, B2AR ag inactive and MPTP block inactive.
Screening O=C(NCCCN1CCCC1)c1ccc2c(c1)N(Cc1ccc(F)cc1)C(=O)c1ccccc1S2=O (configuration not stated) returned Granule exo inh inactive, V-ATPase pHluor inactive, rCAG RNA binder inactive, T cell HTS inactive, B2AR ag inactive and MPTP block inactive.
For CCCC1=NN(c2ccc([N+](=O)[O-])cc2)C(=O)/C1=C\N(C)C the results were Granule exo inh inactive, V-ATPase pHluor inactive, rCAG RNA binder inactive, T cell HTS inactive, B2AR ag inactive, MPTP block 78 and MPTP counter 26.
`COc1cc(NC(=O)c2ccc(NS(=O)(=O)c3c(C)noc3C)cc2)cc(OC)c1` gave Granule exo inh inactive, V-ATPase pHluor inactive, rCAG RNA binder inactive, T cell HTS inactive, B2AR ag inactive and MPTP block inactive.
Screening c1ccc2c(c1)N=C(N1CCN(Cc3ccc4c(c3)OCO4)CC1)c1ccccc1S2 returned rCAG RNA binder inactive.
Screening O=C(COc1ccc2ccccc2c1)Nc1ccncc1 returned Granule exo inh inactive, V-ATPase pHluor inactive, rCAG RNA binder inactive, T cell HTS inactive, B2AR ag inactive, MPTP block 97.9 and MPTP counter 99.8.
For COc1ccc(CN2C(C(=O)NCC(C)C)CSCCS2(=O)=O)cc1 (configuration not stated) the results were rCAG RNA binder inactive.
For COc1cc(CNn2nnnc2N)cc(Br)c1OCc1c(Cl)cccc1Cl the results were Granule exo inh inactive, V-ATPase pHluor inactive, rCAG RNA binder inactive, T cell HTS inactive, B2AR ag inactive, MPTP block 52 and MPTP counter 30.
`CCCCOc1ncnc2c1[nH]c1ccc(C)cc12` gave Granule exo inh inactive, rCAG RNA binder inactive, T cell HTS inactive, MPTP block 83 and MPTP counter 56.
`COc1ccc(NS(=O)(=O)c2ccc(C)cc2)c([N+](=O)[O-])c1` gave Granule exo inh inactive, V-ATPase pHluor inactive, rCAG RNA binder inactive, T cell HTS inactive, B2AR ag inactive and MPTP block inactive.
For Cc1ccc(NC(=O)Nc2cccc([N+](=O)[O-])c2)cc1F the results were Granule exo inh inactive, V-ATPase pHluor inactive, rCAG RNA binder inactive, T cell HTS inactive, B2AR ag inactive, MPTP block 104.8 and MPTP counter 69.8.
Screening COc1ccc(NS(=O)(=O)c2ccc3nc(COc4ccc(Cl)c(C)c4)[nH]c3c2)cc1 returned Granule exo inh inactive, V-ATPase pHluor inactive, rCAG RNA binder inactive, T cell HTS inactive, B2AR ag inactive, MPTP block 67 and MPTP counter 66.
`O=C(OC12CCCN(C1)/C(=C/c1ccc(Cl)cc1)C2)c1ccc(F)cc1` (configuration not stated) gave rCAG RNA binder inactive.
`O=C(Nc1ccc(Cl)cc1)Nc1ccccc1Sc1ncc([N+](=O)[O-])s1` gave Granule exo inh inactive, V-ATPase pHluor inactive, rCAG RNA binder inactive, T cell HTS inactive, B2AR ag inactive, MPTP block 86 and MPTP counter 73.
`COc1ccc(NC(=O)Nc2ccc(F)cc2F)c(C)c1` gave Granule exo inh inactive, V-ATPase pHluor inactive, rCAG RNA binder inactive, T cell HTS inactive, B2AR ag inactive and MPTP block inactive.
Screening O=C(Nc1cccc(Cl)c1)Nc1cc(S(=O)(=O)N2CCCCC2)ccc1Cl returned Granule exo inh inactive, V-ATPase pHluor inactive, rCAG RNA binder inactive, T cell HTS inactive, B2AR ag inactive, MPTP block 84 and MPTP counter 63.
For COc1ccccc1CCn1cnc(-c2cccc(F)c2)c1C(C)C the results were rCAG RNA binder inactive.
`CCOc1c(OC(C)=O)ccc(/C=C2\N=C(SCC)SC2=O)c1[N+](=O)[O-]` gave Granule exo inh inactive, V-ATPase pHluor inactive, rCAG RNA binder inactive, T cell HTS inactive, B2AR ag inactive, MPTP block 89 and MPTP counter 72.
`O=C(O)c1cccc(S(=O)(=O)Nc2ccc(O)c(Sc3nc4ccccc4s3)c2)c1` gave Granule exo inh inactive, V-ATPase pHluor inactive, rCAG RNA binder inactive, T cell HTS inactive, B2AR ag inactive and MPTP block inactive.
For Cc1cc(C)cc(NCc2cc(=O)oc3cc(-c4ccccc4)c(O)cc23)c1 the results were Granule exo inh inactive, V-ATPase pHluor inactive, rCAG RNA binder inactive, T cell HTS inactive, B2AR ag inactive and MPTP block inactive.
CC(C)(C)CC(C)(C)NC(=O)Nc1cccc([N+](=O)[O-])c1 was read as Granule exo inh inactive, V-ATPase pHluor inactive, rCAG RNA binder inactive, T cell HTS inactive, B2AR ag inactive, MPTP block 90 and MPTP counter 84.
Screening CN(C(=O)c1cccc(NC(=O)Cc2cccc(NC(=O)C3CCN(C(=O)C4CCCC4)CC3)c2)c1)C1CCC1 returned Granule exo inh inactive, V-ATPase pHluor inactive, rCAG RNA binder inactive, B2AR ag inactive and MPTP block inactive.
`CC(=O)c1c(C)[nH]c(C(=O)Nc2nc(-c3ccc(-c4ccccc4)cc3)cs2)c1C` gave Granule exo inh inactive, V-ATPase pHluor inactive, rCAG RNA binder inactive, T cell HTS inactive, B2AR ag inactive, MPTP block 94 and MPTP counter 69.
`Cc1ccc(OC/C(O)=C(\C#N)c2nc3ccccc3s2)cc1` gave Granule exo inh inactive, V-ATPase pHluor inactive, rCAG RNA binder inactive, T cell HTS inactive, B2AR ag inactive, MPTP block 73 and MPTP counter 43.
`O=C(Nc1cccc(Cl)c1)N1CCSc2cc(Cl)ccc21` gave Granule exo inh inactive, V-ATPase pHluor inactive, rCAG RNA binder inactive, T cell HTS inactive, B2AR ag inactive, MPTP block 75.7 and MPTP counter 87.6.
For CCc1ccccc1NC(=O)c1ccc(CN2CCC(Cc3ccccc3)CC2)cc1 the results were Granule exo inh inactive, V-ATPase pHluor inactive, rCAG RNA binder inactive, T cell HTS inactive, B2AR ag inactive, MPTP block 57 and MPTP counter inactive.
